Experimental data from ChEMBL document CHEMBL4699432, “Rational design, synthesis and testing of novel tricyclic topoisomerase inhibitors for the treatment of bacterial infections part 1” (RSC Med Chem, 2020).
≈ marks a conversion by molar mass, not a printed value.

Experiments:
[1] = Lipophilicity, logD of the compound at pH 7.4; type: physicochemical; conditions: buffer
Staphylococcus aureus [2] = test: Antibacterial activity against Staphylococcus aureus ATCC 29213 assessed as reduction in bacterial growth by CLSI method based broth microdilution assay; type: functional
Streptococcus pneumoniae = test: Antibacterial activity against Streptococcus pneumoniae ATCC 49619 assessed as reduction in bacterial growth by CLSI method based broth microdilution assay; type: functional
How it was run: (§1)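 MIC by broth microdilution following CLSI guidelines for culturing and susceptibility testing; each determination run in triplicate. Agar dilution was used instead only ahead of frequency-of-resistance work.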

[3] = Thermodynamic solubility of compound at physiological pH; type: physicochemical; conditions: read-out: Therm_solubility
[4] = Cytotoxicity against human HepG2 cells; type: cell-based
Staphylococcus aureus [5] = test: Antibacterial activity against methicillin-resistant Staphylococcus aureus NRS74 assessed as reduction in bacterial growth by CLSI method based broth microdilution assay; type: functional
Staphylococcus aureus [6] = test: Antibacterial activity against methicillin-resistant Staphylococcus aureus VRS8 assessed as reduction in bacterial growth by CLSI method based broth microdilution assay; type: functional
Cytochrome P450 1A2 = molecular target: T1, Cytochrome P450 1A2 (Homo sapiens, UniProt P05177); test: Inhibition of CYP1A2 (unknown origin)
T1 sequence (P05177 whole entry): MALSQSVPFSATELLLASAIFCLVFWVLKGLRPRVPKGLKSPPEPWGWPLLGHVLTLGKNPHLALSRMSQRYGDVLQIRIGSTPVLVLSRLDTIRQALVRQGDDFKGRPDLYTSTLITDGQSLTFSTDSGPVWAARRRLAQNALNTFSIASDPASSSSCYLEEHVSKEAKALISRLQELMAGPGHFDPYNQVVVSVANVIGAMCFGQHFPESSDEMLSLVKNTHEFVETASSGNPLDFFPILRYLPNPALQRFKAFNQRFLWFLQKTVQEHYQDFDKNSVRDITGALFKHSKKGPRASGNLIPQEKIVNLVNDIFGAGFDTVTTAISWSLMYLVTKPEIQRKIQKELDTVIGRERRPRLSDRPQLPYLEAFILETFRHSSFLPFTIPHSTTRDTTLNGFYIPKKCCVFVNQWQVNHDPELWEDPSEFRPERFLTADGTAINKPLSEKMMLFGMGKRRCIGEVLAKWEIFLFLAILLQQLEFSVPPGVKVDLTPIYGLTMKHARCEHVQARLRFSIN

Cytochrome P450 2C9 = Cytochrome P450 2C9 (Homo sapiens, UniProt P11712); test: Inhibition of CYP2C9 (unknown origin)
Sequence of Cytochrome P450 2C9 (P11712 whole entry): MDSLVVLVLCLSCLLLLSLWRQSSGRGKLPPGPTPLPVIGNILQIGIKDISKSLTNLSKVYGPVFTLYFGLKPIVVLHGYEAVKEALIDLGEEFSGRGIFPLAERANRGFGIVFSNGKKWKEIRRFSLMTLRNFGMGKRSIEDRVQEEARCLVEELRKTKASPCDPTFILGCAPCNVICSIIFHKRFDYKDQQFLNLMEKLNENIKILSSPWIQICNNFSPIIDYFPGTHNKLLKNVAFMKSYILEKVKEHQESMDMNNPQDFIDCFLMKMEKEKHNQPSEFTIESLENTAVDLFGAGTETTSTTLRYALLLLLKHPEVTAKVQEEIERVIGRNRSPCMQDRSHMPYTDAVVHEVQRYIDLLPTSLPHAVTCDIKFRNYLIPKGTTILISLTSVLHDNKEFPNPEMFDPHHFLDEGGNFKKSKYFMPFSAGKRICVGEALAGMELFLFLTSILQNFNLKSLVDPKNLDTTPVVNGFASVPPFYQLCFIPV

Cytochrome P450 2C19 = Cytochrome P450 2C19 (Homo sapiens, UniProt P33261); test: Inhibition of CYP2C19 (unknown origin)
Sequence of Cytochrome P450 2C19 (P33261 whole entry): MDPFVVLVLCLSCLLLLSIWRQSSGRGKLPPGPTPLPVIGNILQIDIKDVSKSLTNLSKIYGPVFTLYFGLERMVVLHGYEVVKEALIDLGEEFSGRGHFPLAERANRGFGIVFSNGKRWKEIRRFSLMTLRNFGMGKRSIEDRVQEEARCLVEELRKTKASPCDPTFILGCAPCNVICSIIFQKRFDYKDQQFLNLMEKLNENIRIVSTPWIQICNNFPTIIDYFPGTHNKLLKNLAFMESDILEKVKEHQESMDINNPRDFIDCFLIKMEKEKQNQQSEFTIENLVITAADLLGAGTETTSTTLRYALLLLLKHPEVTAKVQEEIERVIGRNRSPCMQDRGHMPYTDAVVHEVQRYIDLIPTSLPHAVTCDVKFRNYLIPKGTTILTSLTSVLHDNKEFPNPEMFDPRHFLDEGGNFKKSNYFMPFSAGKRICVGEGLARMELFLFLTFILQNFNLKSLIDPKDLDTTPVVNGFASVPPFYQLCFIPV

Cytochrome P450 3A4 = Cytochrome P450 3A4 (Homo sapiens, UniProt P08684); test: Inhibition of CYP3A4 (unknown origin)
Sequence of Cytochrome P450 3A4 (P08684 whole entry): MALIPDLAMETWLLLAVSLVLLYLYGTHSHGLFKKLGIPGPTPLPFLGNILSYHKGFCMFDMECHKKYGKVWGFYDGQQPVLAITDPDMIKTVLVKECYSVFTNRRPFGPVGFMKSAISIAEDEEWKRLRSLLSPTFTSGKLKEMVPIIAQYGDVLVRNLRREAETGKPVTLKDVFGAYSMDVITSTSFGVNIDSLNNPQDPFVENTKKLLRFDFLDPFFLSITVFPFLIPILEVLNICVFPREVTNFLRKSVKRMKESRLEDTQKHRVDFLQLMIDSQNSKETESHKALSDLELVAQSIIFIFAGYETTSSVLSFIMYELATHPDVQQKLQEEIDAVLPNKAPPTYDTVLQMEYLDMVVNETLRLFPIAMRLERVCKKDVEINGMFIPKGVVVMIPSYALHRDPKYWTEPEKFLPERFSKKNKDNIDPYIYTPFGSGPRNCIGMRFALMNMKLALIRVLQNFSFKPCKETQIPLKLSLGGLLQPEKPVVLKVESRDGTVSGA

Cytochrome P450 2D6 = Cytochrome P450 2D6 (Homo sapiens, UniProt P10635); test: Inhibition of CYP2D6 (unknown origin)
Sequence of Cytochrome P450 2D6 (P10635 whole entry): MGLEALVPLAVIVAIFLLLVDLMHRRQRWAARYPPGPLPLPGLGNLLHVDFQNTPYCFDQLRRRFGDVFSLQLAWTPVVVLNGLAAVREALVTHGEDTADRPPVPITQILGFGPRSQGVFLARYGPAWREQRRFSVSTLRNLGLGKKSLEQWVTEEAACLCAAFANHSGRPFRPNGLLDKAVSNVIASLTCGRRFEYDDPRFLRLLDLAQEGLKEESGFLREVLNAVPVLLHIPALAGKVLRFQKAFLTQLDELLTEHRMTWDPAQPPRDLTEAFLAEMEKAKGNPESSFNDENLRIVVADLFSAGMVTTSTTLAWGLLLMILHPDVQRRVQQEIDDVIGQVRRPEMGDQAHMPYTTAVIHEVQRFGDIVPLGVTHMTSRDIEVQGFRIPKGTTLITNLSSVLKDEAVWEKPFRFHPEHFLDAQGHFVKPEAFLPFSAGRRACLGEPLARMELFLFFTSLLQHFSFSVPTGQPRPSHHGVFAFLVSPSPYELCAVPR

Staphylococcus aureus [7] = test: Antibacterial activity against fluoroquinolone and multidrug-resistant Staphylococcus aureus assessed as reduction in bacterial growth by CLSI method based broth microdilution assay; type: functional
How it was run: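 Run to CLSI guidelines by broth microdilution, in triplicate. Growth was read to give the MIC.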

Neisseria gonorrhoeae = test: Antibacterial activity against Neisseria gonorrhoeae assessed as reduction in bacterial growth by CLSI method based broth microdilution assay; type: functional; how it was run: as §1
hERG (KCNH2) = hERG (KCNH2) (Homo sapiens, UniProt Q12809); test: Inhibition of human ERG at 100 uM relative to control
Sequence of hERG (KCNH2) (Q12809 whole entry): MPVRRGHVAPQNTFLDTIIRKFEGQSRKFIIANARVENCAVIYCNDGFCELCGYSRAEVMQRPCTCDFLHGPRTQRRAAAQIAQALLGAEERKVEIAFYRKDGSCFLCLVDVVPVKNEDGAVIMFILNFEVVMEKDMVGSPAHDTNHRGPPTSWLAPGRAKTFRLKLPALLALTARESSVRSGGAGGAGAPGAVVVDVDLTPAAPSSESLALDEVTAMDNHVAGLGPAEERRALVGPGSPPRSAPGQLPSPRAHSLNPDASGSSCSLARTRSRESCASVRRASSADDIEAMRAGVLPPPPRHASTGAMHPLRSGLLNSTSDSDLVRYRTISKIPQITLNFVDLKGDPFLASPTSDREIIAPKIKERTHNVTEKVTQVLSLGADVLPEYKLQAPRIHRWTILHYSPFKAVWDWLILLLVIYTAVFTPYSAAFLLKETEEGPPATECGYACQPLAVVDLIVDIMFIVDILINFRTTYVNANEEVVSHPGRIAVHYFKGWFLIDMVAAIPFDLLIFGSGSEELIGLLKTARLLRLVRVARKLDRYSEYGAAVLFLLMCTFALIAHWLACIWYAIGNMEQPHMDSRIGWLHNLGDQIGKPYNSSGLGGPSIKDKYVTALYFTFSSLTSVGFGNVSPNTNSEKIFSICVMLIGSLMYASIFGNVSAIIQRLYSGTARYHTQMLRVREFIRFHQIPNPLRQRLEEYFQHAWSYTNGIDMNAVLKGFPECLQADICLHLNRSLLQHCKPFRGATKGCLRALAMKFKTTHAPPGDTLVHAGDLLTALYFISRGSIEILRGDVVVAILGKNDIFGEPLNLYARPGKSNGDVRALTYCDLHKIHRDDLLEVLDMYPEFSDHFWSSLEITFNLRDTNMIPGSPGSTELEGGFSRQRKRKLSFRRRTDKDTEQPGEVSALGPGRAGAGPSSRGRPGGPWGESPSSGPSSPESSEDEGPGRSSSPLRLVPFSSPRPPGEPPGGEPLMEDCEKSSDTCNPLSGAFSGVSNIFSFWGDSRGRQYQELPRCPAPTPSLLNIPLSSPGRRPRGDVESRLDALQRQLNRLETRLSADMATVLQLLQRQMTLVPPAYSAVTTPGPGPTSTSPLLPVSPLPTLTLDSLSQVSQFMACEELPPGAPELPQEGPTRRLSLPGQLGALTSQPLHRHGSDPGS

[8] = molecular target: Voltage-gated inwardly rectifying potassium channel KCNH2 (Homo sapiens, UniProt Q12809)
Sequence of Voltage-gated inwardly rectifying potassium channel KCNH2 (Q12809 whole entry): as above

| logD [1] | MIC (Staphylococcus aureus [2]) [µg/mL] | MIC (Streptococcus pneumoniae) [µg/mL] | solubility thermodynamic [3] | SMILES | CC50 [4] [µg/mL] | further results |
| --- | --- | --- | --- | --- | --- | --- |
|  | 0.25 (≈ 0.645 µM) |  |  | Nc1cc(F)c(-c2ccc3c4ocnc4c(=O)n(C4CC4)c3c2Cl)cc1F |  |  |
| 3.14 | 0.06 (≈ 0.157 µM) | 0.25 (≈ 0.654 µM) | 1.9 µg/mL | Cc1c(-c2cc(F)c(CO)cc2F)ccc2c3ocnc3c(=O)n(C3CC3)c12 | > 32 |  |
|  | 2 (≈ 5.63 µM) |  |  | CCn1c(=O)c2ncoc2c2ccc(-c3cc(F)c(N)cc3F)c(C)c21 |  |  |
| 1.46 | 64 (≈ 192 µM) | > 128 | 6.8 µg/mL | Cc1c(-c2cnc(N)cn2)ccc2c3ocnc3c(=O)n(C3CC3)c12 |  |  |
| 3.05 | 0.12 (≈ 0.343 µM) | 1 (≈ 2.86 µM) | 1.1 µg/mL | Cc1c(-c2ccc(N)cc2F)ccc2c3ocnc3c(=O)n(C3CC3)c12 | 16 (≈ 45.8 µM) |  |
| 2.52 | 0.25 (≈ 0.673 µM) | 0.25 (≈ 0.673 µM) | 16 µg/mL | Cc1c(-c2ccc3[nH]c(N)nc3c2)ccc2c3ocnc3c(=O)n(C3CC3)c12 | > 32 |  |
|  | 0.12 (≈ 0.343 µM) | 2 (≈ 5.72 µM) |  | Cc1c(-c2ccc(N)c(F)c2)ccc2c3ocnc3c(=O)n(C3CC3)c12 | > 128 |  |
|  | 2 (≈ 5.66 µM) |  |  | Nc1cc(F)c(-c2ccc3c4ocnc4c(=O)n(C4CC4)c3c2)cc1F |  |  |
| 1.32 | 1 (≈ 3 µM) | 4 (≈ 12 µM) | 15 µg/mL | Cc1c(-c2cnc(N)nc2)ccc2c3ocnc3c(=O)n(C3CC3)c12 | > 32 |  |
| 2.94 | 0.06 (≈ 0.168 µM) | 0.25 (≈ 0.701 µM) |  | Cc1c(-c2ccc(N)c(C#N)c2)ccc2c3ocnc3c(=O)n(C3CC3)c12 | > 4 |  |
|  | 0.03 (≈ 0.0787 µM) |  |  | Cc1nc2c(=O)n(C3CC3)c3c(C)c(-c4cc(F)c(N)cc4F)ccc3c2o1 |  |  |
|  | 1 (≈ 2.68 µM) |  |  | CCn1c(=O)c2ncoc2c2cc(F)c(-c3cc(F)c(N)cc3F)c(C)c21 |  |  |
|  | 128 (≈ 344 µM) |  |  | Nc1cc(F)c(-c2nc3c(cc2F)c2ocnc2c(=O)n3C2CC2)cc1F |  |  |
|  | 0.25 (≈ 0.673 µM) |  |  | Nc1cc(F)c(-c2cc3c(cc2F)c2ocnc2c(=O)n3C2CC2)cc1F |  |  |
|  | 0.5 (≈ 1.35 µM) |  |  | C[C@H]1COc2c(-c3cc(F)c(N)cc3F)ccc3c4ocnc4c(=O)n1c23 |  |  |
|  | 64 (≈ 161 µM) | > 128 |  | Cc1c(-c2cc(F)c(C(=O)O)cc2F)ccc2c3ocnc3c(=O)n(C3CC3)c12 |  |  |

Continued, molecule first:

| SMILES | logD [1] | MIC (Staphylococcus aureus [2]) [µg/mL] | MIC (Streptococcus pneumoniae) [µg/mL] | solubility thermodynamic [3] | CC50 [4] [µg/mL] | further results |
| --- | --- | --- | --- | --- | --- | --- |
| Cc1c(-c2ccc(N)cc2)ccc2c3ocnc3c(=O)n(C3CC3)c12 | 2.59 | 0.5 (≈ 1.51 µM) | 4 (≈ 12.1 µM) |  |  |  |
| Cc1c(-c2ccc(N)nn2)ccc2c3ocnc3c(=O)n(C3CC3)c12 |  | > 64 | > 64 |  |  |  |
| Cc1c(-c2ccc3[nH]ncc3c2)ccc2c3oc(CN)nc3c(=O)n(C3CC3)c12 |  | 0.06 (≈ 0.156 µM) |  | 10 µg/mL | 32 (≈ 83 µM) | MIC (Staphylococcus aureus [5]): 0.5 µg/mL (≈ 1.3 µM); MIC (Staphylococcus aureus [6]): 2 µg/mL (≈ 5.19 µM); IC50 (Cytochrome P450 1A2): 12.3 µM; IC50 (Cytochrome P450 2C9): 0.2 µM; IC50 (Cytochrome P450 2C19): 0.8 µM; IC50 (Cytochrome P450 3A4): 1.3 µM; IC50 (Cytochrome P450 2D6): 12.7 µM |
| Cc1c(-c2cc(F)c(N)cc2F)ccc2c3ocnc3c(=O)n(C3CC3)c12 | 2.96 | 0.03 (≈ 0.0817 µM) | 1 (≈ 2.72 µM) | 3 µM | > 128 | MIC90 (Staphylococcus aureus [7]): 0.25 µg/mL (≈ 0.681 µM); MIC (Neisseria gonorrhoeae): 0.06 µg/mL (≈ 0.163 µM); MIC (Staphylococcus aureus [5]): 0.06 µg/mL (≈ 0.163 µM); MIC (Staphylococcus aureus [6]): 0.5 µg/mL (≈ 1.36 µM); IC50 (Cytochrome P450 1A2): > 30 µM; IC50 (Cytochrome P450 2C9): > 30 µM; IC50 (Cytochrome P450 2C19): > 30 µM; IC50 (Cytochrome P450 3A4): > 30 µM; IC50 (Cytochrome P450 2D6): > 30 µM; inhibition at 100 µM (hERG (KCNH2)): 3% |
| Cc1c(-c2cc(F)c(N)cc2F)ccc2c3oc(CN)nc3c(=O)n(C3CC3)c12 |  | 0.06 (≈ 0.151 µM) |  | 36 µg/mL | > 64 | MIC (Staphylococcus aureus [5]): 0.06 µg/mL (≈ 0.151 µM); MIC (Staphylococcus aureus [6]): 4 µg/mL (≈ 10.1 µM); IC50 (Cytochrome P450 1A2): 7.5 µM; IC50 (Cytochrome P450 2C9): 0.3 µM; IC50 (Cytochrome P450 2C19): 0.5 µM; IC50 (Cytochrome P450 3A4): 12.9 µM; IC50 (Cytochrome P450 2D6): 11.3 µM |
| Cc1c(-c2ccc3[nH]ncc3c2)ccc2c3ocnc3c(=O)n(C3CC3)c12 | 3.29 | 0.004 (≈ 0.0112 µM) | 0.5 (≈ 1.4 µM) | 1.1 µg/mL | > 16 |  |
| Cc1c(-c2ccc3[nH]cnc3c2)ccc2c3ocnc3c(=O)n(C3CC3)c12 | 3.03 | 0.25 (≈ 0.701 µM) | 0.25 (≈ 0.701 µM) | < 9 µg/mL | > 16 |  |
| Cc1c(-c2ccccc2)ccc2c3ocnc3c(=O)n(C3CC3)c12 |  | 1 (≈ 3.16 µM) | 4 (≈ 12.6 µM) |  |  |  |
| Cc1c(-c2cnc3[nH]ncc3c2)ccc2c3oc(CN)nc3c(=O)n(C3CC3)c12 |  | 0.25 (≈ 0.647 µM) |  | 618 µg/mL | > 128 | MIC (Staphylococcus aureus [5]): 2 µg/mL (≈ 5.18 µM); MIC (Staphylococcus aureus [6]): 2 µg/mL (≈ 5.18 µM); IC50 [8]: 45.1 µM |
| Cc1c(-c2ccc3nonc3c2)ccc2c3ocnc3c(=O)n(C3CC3)c12 | 3.03 | 0.25 (≈ 0.698 µM) | 4 (≈ 11.2 µM) | < 9 µg/mL | > 32 |  |
| Cc1c(-c2ccc(C(C)N)cc2)ccc2c3ocnc3c(=O)n(C3CC3)c12 (configuration not stated) |  | 0.5 (≈ 1.39 µM) | 2 (≈ 5.56 µM) |  | > 32 |  |
| Cc1c(-c2ccc3c(c2)CNC3)ccc2c3ocnc3c(=O)n(C3CC3)c12 | 0.75 | 0.12 (≈ 0.336 µM) | 0.5 (≈ 1.4 µM) | 209 µg/mL | > 64 |  |
